≈ marks a conversion by molar mass, not a printed value.
System: Mycobacterium tuberculosis variant bovis BCG
Assay: Antimycobacterial activity against Mycobacterium bovis BCG Pasteur after 6 days by microdilution resazurin assay
Type: functional
Details: 144 h
Summary of the method: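 Microdilution resazurin assay with M. bovis BCG inoculum grown in Dubos medium with 10% ADC. Drugs (DMSO stocks of 50 mg/mL) are twofold serially diluted in 96-well plates, with DMSO and isoniazid controls, then incubated at 37 °C. Resazurin (0.01% w/v) is added and incubation continues 24 h. MIC95 is the amount giving >95% growth inhibition, in µg/mL. Duplicate runs in two independent experiments.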

| SMILES | MIC95 [µg/mL] |
| --- | --- |
| Cc1c2c(c3cc(-c4ccc(NCCCN(C)C)nc4)oc3c1C)CCC(C)(C)O2 | 6.2 (≈ 15.2 µM) |
| NNC(=O)c1ccncc1 [ISONIAZID] | 0.4 (≈ 2.92 µM) |
| Cc1c2c(c3cc(-c4ccc(-c5nn[nH]n5)nc4)oc3c1C)CCC(C)(C)O2 | 25 (≈ 66.6 µM) |
| CC1(C)C=Cc2c(ccc3oc(-c4ccncc4)cc23)O1 | 6.2 (≈ 22.4 µM) |
| Cc1c2c(c3cc(-c4ccc[n+]([O-])c4)oc3c1C)CCC(C)(C)O2 | 12.5 (≈ 38.7 µM) |
| Cc1c2c(c3cc(CCc4cccnc4)oc3c1C)CCC(C)(C)O2 | 3.1 (≈ 9.24 µM) |
| CC1(C)CCc2c(ccc3oc(-c4ccncc4)c(CCCO)c23)O1 | 12.5 (≈ 37 µM) |
| Cc1c2c(c3cc(/C=C/c4cccnc4)oc3c1C)CCC(C)(C)O2 | 6.2 (≈ 18.6 µM) |
| Cc1c2c(c3cc(-c4ccc(Cl)nc4)oc3c1C)CCC(C)(C)O2 | > 100 |
| Cc1c2c(c3cc(CCC(=O)N4CCOCC4)oc3c1C)CCC(C)(C)O2 | > 100 |
| Cc1c2c(c3cc(Cc4cccs4)oc3c1C)CCC(C)(C)O2 | > 100 |
| Cc1c2c(c3cc(-c4ccncc4)oc3c1C)CCC(C)(C)O2 | 3.1 (≈ 10.1 µM) |
| CC(=O)OCc1cc2c3c(c(C)c(C)c2o1)OC(C)(C)CC3 | > 100 |
| CC1(C)CCc2c(ccc3oc(-c4cccnc4)c(CCCO)c23)O1 | 6.2 (≈ 18.4 µM) |
| Cc1c2c(c3cc(-c4cccnc4)oc3c1C)CCC(C)(C)O2 | 3.1 (≈ 10.1 µM) |
| COC(=N)c1ccc(-c2cc3c4c(c(C)c(C)c3o2)OC(C)(C)CC4)cn1 | 6.2 (≈ 17 µM) |
| Cc1c2c(c3cc(-c4cccs4)oc3c1C)CCC(C)(C)O2 | > 100 |
| Cc1c2c(c3cc(-c4ccccn4)oc3c1C)CCC(C)(C)O2 | > 100 |
| Cc1c2c(c3cc(Cc4ccc(Cl)cc4)oc3c1C)CCC(C)(C)O2 | > 100 |
| Cc1c(-c2ccncc2)oc2ccc3c(c12)C=CC(C)(C)O3 | 6.2 (≈ 21.3 µM) |
| Cc1c2c(c3cc(-c4cnccn4)oc3c1C)CCC(C)(C)O2 | 25 (≈ 81.1 µM) |
| Cc1c2c(c3cc(Cc4cccnc4)oc3c1C)CCC(C)(C)O2 | 6.2 (≈ 19.3 µM) |

Source: ChEMBL document CHEMBL1158394, “Diversity-oriented synthesis of furo[3,2-f]chromanes with antimycobacterial activity” (Eur J Med Chem, 2009)
